Publication PMC3741069 (Biochemistry, 2013)
Numbering of substitutions follows the chain as printed.

Key:
Experiment in all cases: spectral perturbation titration
Assay type in all cases: binding
nitrate reductase (NarB) [1] = target: T1, nitrate reductase (NarB) (Synechococcus elongatus, UniProt P39458, K72Q)
T1 sequence (P39458 15-729 K72Q): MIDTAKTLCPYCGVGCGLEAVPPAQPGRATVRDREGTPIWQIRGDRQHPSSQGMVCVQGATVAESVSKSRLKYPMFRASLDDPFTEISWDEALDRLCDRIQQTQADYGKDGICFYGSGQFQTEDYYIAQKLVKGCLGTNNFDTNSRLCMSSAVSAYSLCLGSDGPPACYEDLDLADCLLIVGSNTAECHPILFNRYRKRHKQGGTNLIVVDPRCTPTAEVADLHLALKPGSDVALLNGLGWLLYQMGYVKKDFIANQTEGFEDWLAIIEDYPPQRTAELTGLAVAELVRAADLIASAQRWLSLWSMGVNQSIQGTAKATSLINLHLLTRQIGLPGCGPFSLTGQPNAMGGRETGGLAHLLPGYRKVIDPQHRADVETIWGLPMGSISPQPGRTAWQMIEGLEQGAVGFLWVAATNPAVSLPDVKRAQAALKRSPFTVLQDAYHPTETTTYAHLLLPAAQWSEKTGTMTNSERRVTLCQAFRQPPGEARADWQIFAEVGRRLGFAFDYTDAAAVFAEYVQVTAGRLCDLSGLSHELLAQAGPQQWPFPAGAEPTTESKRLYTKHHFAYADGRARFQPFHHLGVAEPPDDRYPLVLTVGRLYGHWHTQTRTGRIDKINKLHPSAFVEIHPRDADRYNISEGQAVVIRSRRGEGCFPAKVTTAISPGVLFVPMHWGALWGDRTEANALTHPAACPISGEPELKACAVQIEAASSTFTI
Procedure, shortened: (§1)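 Single-residue NarB variants were made by site-directed mutagenesis and expressed and purified as for wild type (His6, Co affinity, DEAE, gel filtration). Complex formation with ferredoxin or nitrate was followed by difference absorbance at variant-specific wavelength pairs chosen for signal:noise. The change at saturating nitrate was taken as 100% complex. Kd came from fitting perturbation magnitude against ligand concentration to a single binding isotherm.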

nitrate reductase (NarB) [2] = target: T2, nitrate reductase (NarB) (Synechococcus elongatus, UniProt P39458, R84Q)
T2 sequence (P39458 15-729 R84Q): T1 sequence (P39458 15-729 K72Q) with Q58K, R70Q
Procedure, shortened: as §1

nitrate reductase (NarB) [3] = target: T3, nitrate reductase (NarB) (Synechococcus elongatus, UniProt P39458, K144R)
T3 sequence (P39458 15-729 K144R): T1 sequence (P39458 15-729 K72Q) with Q58K, K130R
Procedure, shortened: as §1

## O=[N+]([O-])O [nitrate]
Nitrate reductase (NarB) [1]
  Kd: 8 ± 2.3 µM
Nitrate reductase (NarB) [2]
  Kd: 5.5 ± 2.2 µM
Nitrate reductase (NarB) [3]
  Kd: 13.4 ± 3 µM
